High-throughput results as filed in PubChem BioAssay.
Cl transport mod: KCC2 (human) Cl- transport modulation; KCC2 cells, thallium flux FluoZin-2 fluorescence; B-score of Tl+ flux slope (higher = more flux/activation; lower = inhibition) at 10 µM; 2.2% of 190,000 active; AID 1456;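 active = thallium flux slope and its plate-corrected score both differing from the plate sample mean at a set confidence after two filtering rounds, in either direction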;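 note: slope of fluorescence scaled to starting intensity during 10 to 20 s after thallium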
Target sequence (Q9H2X9 whole entry, looked up): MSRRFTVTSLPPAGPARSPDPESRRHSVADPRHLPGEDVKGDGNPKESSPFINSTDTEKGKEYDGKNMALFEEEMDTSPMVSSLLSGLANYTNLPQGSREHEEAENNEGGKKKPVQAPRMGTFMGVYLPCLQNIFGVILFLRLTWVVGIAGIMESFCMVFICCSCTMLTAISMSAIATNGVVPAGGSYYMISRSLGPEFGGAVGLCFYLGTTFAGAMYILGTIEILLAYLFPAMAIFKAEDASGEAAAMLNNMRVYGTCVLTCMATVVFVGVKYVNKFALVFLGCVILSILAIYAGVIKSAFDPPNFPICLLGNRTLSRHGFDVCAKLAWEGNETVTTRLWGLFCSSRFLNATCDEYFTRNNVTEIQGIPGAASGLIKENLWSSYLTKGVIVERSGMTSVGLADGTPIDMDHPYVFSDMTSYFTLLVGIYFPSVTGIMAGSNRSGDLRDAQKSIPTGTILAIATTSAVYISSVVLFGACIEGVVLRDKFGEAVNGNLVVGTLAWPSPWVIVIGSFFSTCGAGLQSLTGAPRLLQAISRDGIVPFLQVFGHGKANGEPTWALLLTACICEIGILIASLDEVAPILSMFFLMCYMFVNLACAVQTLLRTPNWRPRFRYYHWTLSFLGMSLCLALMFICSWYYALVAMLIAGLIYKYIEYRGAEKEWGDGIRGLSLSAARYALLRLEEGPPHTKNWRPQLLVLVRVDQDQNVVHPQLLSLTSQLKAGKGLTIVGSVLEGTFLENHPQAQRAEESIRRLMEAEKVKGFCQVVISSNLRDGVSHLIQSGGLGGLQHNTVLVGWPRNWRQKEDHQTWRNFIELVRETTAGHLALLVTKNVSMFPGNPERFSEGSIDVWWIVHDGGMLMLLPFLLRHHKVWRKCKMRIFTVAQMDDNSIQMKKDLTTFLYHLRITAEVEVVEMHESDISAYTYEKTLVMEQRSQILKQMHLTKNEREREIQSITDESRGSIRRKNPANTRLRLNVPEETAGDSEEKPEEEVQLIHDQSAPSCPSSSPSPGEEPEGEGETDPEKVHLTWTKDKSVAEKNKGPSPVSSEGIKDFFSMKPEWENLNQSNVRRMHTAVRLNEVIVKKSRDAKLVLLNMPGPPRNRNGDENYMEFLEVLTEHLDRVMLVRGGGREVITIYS
ABCG2 block: human ABCG2 inhibition, ABCB1 as counter-screen; Q9UNQ0; IgMXP3 cells, JC-1 efflux, flow cytometry; inhibition, % at 6.6 µM; 0.1% of 190,000 active;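 active = inhibition above 80%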;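 note: 0% = DMSO and 100% = nicardipine control wells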
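test system = two drug-resistant human cell lines, ABCG2 and ABCB1 | amount = 3 million cells/mL final, two lines in 1:1 ratio | reagent = JC-1 transporter substrate | doses = one concentration, 6.6 µM final | incubation = 10 min at 25 °C | signal = flow cytometric JC-1 green MFI at 530 nm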
PMI activator: increases human mannose-6-phosphate isomerase activity; P34949; purified human PMI, coupled resazurin fluorescence, 20 min; hits give high values; 1 = vehicle control, 0 substrate-free wells; activation factor at 20 µM; 0.005% of 190,000 active;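 active = activation factor of 2 or more at 20 µM, relative to plate controls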
PMI act hi M6P: increases human PMI activity with near-saturating mannose 6-phosphate. P34949. coupled PMI enzyme assay, resazurin fluorescence, 20 min; hits give high values; 1 = untreated enzyme, 0 = substrate-free blank. activation factor at 20 µM. 0.34% of 190,000 active. AID 1216;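 active = activation factor of 2 or more at 20 µM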
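Test system: human phosphomannose isomerase with PGI, G6PDH, diaphorase coupling enzymes; Amount: PMI at 15 ng/mL final; Reagent: Mannose-6-phosphate 1.0 mM (near-saturating) plus 0.22 mM NADP+; Timing: 20 min, room temperature; Technique: resorufin fluorescence at Ex 544/Em 590 nm; Dosing: 20 µM single dose.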
ABCB1 inh: human ABCB1 inhibition, ABCG2 as counter-screen. P08183. CCRF-Adr cells, JC-1 efflux, flow cytometry. inhibition, % at 6.6 µM. 0.067% of 190,000 active; in the data active = inhibition above about 40%;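 note: 0% = vehicle and 100% = reference inhibitor; higher value means more JC-1 retained so stronger ABCB1 efflux block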
ROMK mod: modulators of human ROMK potassium channel; 2% of 130,000 active; Tet-inducible ROMK, thallium flux fluorescence; actives lie on both sides; AID 1918; P48048; B-score at 10 µM;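 active = signal ratio slope over the read window, or its plate-corrected B-score, at least 3 SD from the plate mean, either direction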;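 note: B-score of the F/F0 ratio slope over 7 to 12 s after thallium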
KCC2 sec1: KCC2 (human) modulation, secondary assay. shares compounds with Cl transport mod. HEK293-KCC2, thallium flux, FluoZin2 fluorescence; hits give high values. normalised thallium flux (F/F0 slope) at 10 µM. 15% of 3,700 active. AID 1713;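 active = thallium flux slope above the same plate's solvent-only control mean plus 3 SD; inconclusive = the two replicate wells disagree; inactive = no significant difference from solvent-only control wells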
KCC2 bumet counter: thallium flux despite bumetanide block in KCC2 cells, secondary assay 3; shares compounds with Cl transport mod; HEK293-KCC2 + bumetanide/ouabain, thallium flux FluoZin2; hits give high values; normalized thallium flux at 10 µM; 49% of 3,700 active;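 active = thallium entry rate above the same plate's blocked-transporter control wells by more than 3 SD; inconclusive = the two repeat wells disagree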;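 note: raw slope of fluorescence over initial fluorescence between 10 and 20 s after thallium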
KCC2 secondary2: KCC2 (human) modulation, second secondary assay | shares compounds with Cl transport mod | HEK293-KCC2, thallium flux FluoZin2 fluorescence; actives lie on both sides; F/F0 rise rate, 10–20 s post-thallium | normalized thallium flux at 10 µM | 23% of 3,700 active;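 active = thallium flux slope more than 3 SD above or below the plate's solvent-only control mean, mostly below; inconclusive = the two repeat wells disagreed; inactive = no significant shift from solvent-only controls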;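 note: raw slope with 0.1% DMSO as baseline and bumetanide as block control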
HEK293 Tl flux: parental HEK flux effect, counter-screen. thallium flux rate (normalised fluorescence) at 10 µM. HEK293 parental cells, thallium flux FluoZin2, ouabain; baseline-ratio fluorescence slope, 10–20 s after thallium. shares compounds with Cl transport mod. AID 1716. 46% of 3,700 active;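 active = thallium flux rate significantly above the same plate's solvent-only control wells, beyond their mean plus 3 SD; inconclusive = the two replicate wells gave conflicting results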
KCC2 ouabain: KCC2 (human) modulation, ouabain retest; shares compounds with Cl transport mod; HEK293-KCC2, thallium flux FluoZin2 fluorescence; bidirectional: low = inhibitor, high = activator; raw Tl+ flux slope (below DMSO = inhibition, above = activation) at 10 µM; 48% of 3,700 active; AID 1717;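 active = thallium flux slope beyond 3 SD from same-plate DMSO control mean in most replicates, usually higher, sometimes lower; inconclusive = repeat tests gave conflicting results; inactive = no significant difference from controls in most replicates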;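 note: slope of initial-normalized fluorescence between seconds 10 and 20 after thallium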
HEK293 Tl flux2: acts in parental HEK cells, second KCC2 counter-screen. shares compounds with Cl transport mod. HEK293 parental, thallium flux FluoZin-2 fluorescence slope. thallium flux slope at 10 µM. 33% of 3,700 active;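 active = thallium flux slope above the same plate's solvent-control mean plus 3 SD in both duplicate wells; inconclusive = duplicate wells that disagreed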;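 note: run without ouabain in cells lacking the KCC2 cotransporter; slope of fluorescence scaled to its starting value between 10 and 20 s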
Active calls of the source: *; ? = inconclusive; . = no result given. A selection: hits, their analogues and other compounds. The true share with any hit is near 3.3%.

SMILES	Cl transport mod	ABCG2 block	PMI activator	PMI act hi M6P	ABCB1 inh	ROMK mod	KCC2 sec1	KCC2 bumet counter	KCC2 secondary2	HEK293 Tl flux	KCC2 ouabain	HEK293 Tl flux2
O=C(NCCCn1ccnc1)C(=O)NCC1OCCCN1S(=O)(=O)c1ccccc1 (centres undefined)	0.45	3	1	1	3	0	.	.	.	.	.	.
CCCN1CC(O)=C(C#N)C1=O	-0.92	0	1.2	1	0	1	.	.	.	.	.	.
CC(C)(C)C(=O)NC(=S)NNC(=O)C(c1ccccc1)c1ccccc1	5.8*	0	1.1	1.1	0	-2	0.011	0.023*	0.041	?	0.03*	0.013
CC(C)c1ccc(NC(=O)c2cnn(-c3ccccc3)c2NC(=O)c2ccco2)cc1	-3.7*	14	0.9	1	1	.	0.0069	?	0.026*	0.0073	?	0.011
Cc1ccc(Nc2nc3ccccc3c(=O)s2)cc1	14*	2	0.9	0.8	0	0.74	0.011*	0.031*	0.031	0.013*	0.034*	0.011*
Clc1ccccc1CSC1=NCCCN1	.	15	1	1	1	1.7	0.0075	0.0047	0.031	0.008	0.02	0.011
COc1cc(-c2nc(CN3CCN(c4ncccn4)CC3)c(C)o2)ccc1F	-3*	1	1	1	0	-0.91	0.0059	0.0043	0.032	?	0.021	?
CC1CCCC(NC(=O)COC(=O)CCSc2ccccc2)C1C (centres undefined)	.	0	1	1	0	0.38	0.0076	0.0059	0.034	0.0069	0.017*	0.01
CC(/C=C\C=C\c1ccccc1)=N\NC(=O)c1cncc(Br)c1	13*	0	1.6	1.9	0	0.52	?	0.029*	0.036	0.038*	0.031*	0.017*
Cc1ccccc1C(=O)NNC(=O)c1ccc(Br)cc1	1.8	1	1.1	1.1	1	.	.	.	.	.	.	.
COc1ccc(CC(=O)NC(C)c2nnc(SCC(=O)Nc3cc(C)ccc3OC)n2C)cc1 (centres undefined)	0.27	3	1	1.1	1	-0.033	.	.	.	.	.	.
CCOC(=O)c1c(-c2ccccc2)oc2cc(CN(C)C)c(O)c(CN(C)C)c12	-0.028	.	.	.	.	.	.	.	.	.	.	.
CC(C)(C)c1ccc(-c2n[nH]c(=S)n2C2CCCC2)cc1	.	-3	1	1	-1	-0.021	.	.	.	.	.	.
CCC(C(=O)NCc1ccco1)N(C(=O)CNS(=O)(=O)c1ccc(C)cc1)c1ccccc1OC (centres undefined)	.	3	1.1	1	2	0.79	.	.	.	.	.	.
CC(C)(CCl)C(=O)Nc1ccc(OC(F)(F)F)cc1	0.78	18	1	1	1	.	.	.	.	.	.	.
Cn1nnc(NCc2cc(Br)ccc2OCc2cccs2)n1	.	12	0.9	0.9	2	.	0.0071	0.0052	0.026*	0.0076	?	0.01
Cc1ccc(N=C(N)N=C(N)N)cc1	0.072	.	.	.	.	.	.	.	.	.	.	.
